Tests used:
casein kinase 2α = assay: In vitro protein kinase activity assay, casein kinase 2α; assay type: biochemical, human; conditions: PASK vs casein kinase 2α2
SREBP = assay: SRE-driven luciferase; assay type: cell-based, human; conditions: for concentrations giving a significant reduction in SREBP activity: HepG2, SRE-Luc, 100nM insulin 6 h; for effects on cell morphology or growth rate: HepG2 cells, concentrations of the SRE-Luc experiment
Outline: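 Transfection of HepG2 cells used Lipofectamine LTX, with pSRE-Luc plus CMV-driven Renilla luciferase. Cells were serum-starved overnight with vehicle or graded concentrations of test compound, then stimulated with 100 nM insulin for 6 h. Firefly and Renilla luciferase were read by dual-reporter assay. Data were normalised to vehicle-treated samples; n=3, mean ± SD.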

[1] = system: Akt and S6K phosphorylation; assay: Immunoblot of Akt and S6K phosphorylation in response to insulin in HepG2 cells; assay type: cell-based, human
Outline: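 HepG2 cells received vehicle or graded concentrations of test compound, then 100 nM insulin for 6 h. Cell lysates were immunoblotted for phosphorylation state and abundance of Akt and S6K.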

SREBP-1c maturation = assay: Immunoblot of precursor and mature SREBP-1c in HepG2 cells; assay type: cell-based, human
Outline: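 HepG2 cells expressing GFP or 3xFlag-tagged precursor SREBP-1a or SREBP-1c were treated with test compound (30 and 50 μM), then 100 nM insulin for 6 h. Whole-cell lysate and nuclear extract were immunoblotted for precursor and mature SREBP-1c, and the mature:precursor ratio was determined.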

[2] = system: high-fructose diet (HFrD) fed rats; assay: High-fructose diet Sprague-Dawley rats, oral dosing once/day for one week; assay type: in vivo
[3] = system: SREBP-1 maturation in liver; assay: High-fat and high-fructose diet rats, liver SREBP-1 maturation immunoblot; assay type: in vivo, rat; conditions: 10, 30 and 100 mg/kg; treated for the last 3 weeks of 18 weeks diet
Outline: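 Rats were fed a high-fat plus high-fructose diet for 18 weeks and dosed once daily by oral gavage with vehicle or test compound over the final 3 weeks. Vehicle was 0.5% methylcellulose, 0.025% Tween-80 in water, with compound ground to a suspension. Animals were fasted 24 h and refed 12 h. Whole liver lysate and nuclear extract were immunoblotted for precursor and mature SREBP-1 plus control proteins.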

HFrD-fed rats = assay: High-fructose diet Sprague-Dawley rats, oral dosing once/day for 90 days; assay type: in vivo, rat
[4] = In vivo pharmacologic and pharmacokinetic properties
adipose tissue = conditions: accompanied by decreased expression of SREBP-1; ref Pereira et al., 2013; cited from earlier work
PASK = PASK (Homo sapiens, UniProt Q96RG2); assay: In vitro protein kinase activity assay, purified PASK; assay type: biochemical; conditions: 100μM
Chain of PASK (Q96RG2 whole entry): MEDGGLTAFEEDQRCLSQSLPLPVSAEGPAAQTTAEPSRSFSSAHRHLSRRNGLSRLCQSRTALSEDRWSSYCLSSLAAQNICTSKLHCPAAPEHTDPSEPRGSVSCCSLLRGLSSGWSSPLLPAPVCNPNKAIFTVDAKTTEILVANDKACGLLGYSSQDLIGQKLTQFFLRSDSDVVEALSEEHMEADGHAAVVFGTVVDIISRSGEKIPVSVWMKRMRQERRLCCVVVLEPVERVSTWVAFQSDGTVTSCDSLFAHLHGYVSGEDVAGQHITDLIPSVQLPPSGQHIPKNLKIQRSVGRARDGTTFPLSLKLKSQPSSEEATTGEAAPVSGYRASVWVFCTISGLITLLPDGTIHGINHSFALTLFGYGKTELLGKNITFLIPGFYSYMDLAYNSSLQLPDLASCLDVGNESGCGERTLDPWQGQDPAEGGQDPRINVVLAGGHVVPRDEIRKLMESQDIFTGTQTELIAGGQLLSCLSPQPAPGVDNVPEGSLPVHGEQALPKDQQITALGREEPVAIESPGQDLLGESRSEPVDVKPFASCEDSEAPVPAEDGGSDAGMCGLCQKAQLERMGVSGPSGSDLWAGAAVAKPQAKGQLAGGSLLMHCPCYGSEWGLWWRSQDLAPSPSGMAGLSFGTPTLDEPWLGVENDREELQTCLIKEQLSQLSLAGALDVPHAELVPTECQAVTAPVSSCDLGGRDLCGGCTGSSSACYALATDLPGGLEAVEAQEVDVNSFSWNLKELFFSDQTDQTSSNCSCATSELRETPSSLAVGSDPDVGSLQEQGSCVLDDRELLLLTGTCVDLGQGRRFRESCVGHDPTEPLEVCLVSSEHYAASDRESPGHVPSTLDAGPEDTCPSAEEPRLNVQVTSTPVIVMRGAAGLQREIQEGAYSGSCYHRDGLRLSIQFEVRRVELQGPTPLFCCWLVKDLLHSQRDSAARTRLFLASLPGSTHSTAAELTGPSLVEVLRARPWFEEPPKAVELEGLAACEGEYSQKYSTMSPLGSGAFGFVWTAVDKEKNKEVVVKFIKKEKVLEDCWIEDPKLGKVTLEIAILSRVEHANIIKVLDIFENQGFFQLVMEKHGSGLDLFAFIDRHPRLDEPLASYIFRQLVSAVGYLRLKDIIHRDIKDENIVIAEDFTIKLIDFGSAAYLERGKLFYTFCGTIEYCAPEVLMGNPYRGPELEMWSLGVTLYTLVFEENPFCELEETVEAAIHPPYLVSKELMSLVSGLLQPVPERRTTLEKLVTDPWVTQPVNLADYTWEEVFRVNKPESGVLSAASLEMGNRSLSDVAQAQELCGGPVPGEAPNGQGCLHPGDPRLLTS
Outline: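 Purified PASK kinase activity measured with vehicle or test compound at the indicated concentrations. Activity is expressed as percent of vehicle-treated activity.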

50 other protein kinases = assay: In vitro specificity panel of 50 other protein kinases; assay type: biochemical, human; conditions: 100μM
HepG2 cells = assay: 14C-acetate incorporation into lipid; assay type: cell-based, human; conditions: 10 μM, HepG2, 14C-acetate
Outline: (§1)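 HepG2 cells or rat primary hepatocytes were pre-treated overnight in serum-free medium with vehicle or 10 μM test compound. They then got fresh medium with vehicle or […] test compound plus 100 nM insulin for 6 h, labelled with 10 μCi/ml [1-14C]-acetate for the last 4 h. Lysis was in 0.5% Triton X-100, lipids were extracted with chloroform:methanol 2:1, and the organic phase was scintillation-counted. Counts were normalised to lysate protein; n=3, mean ± SD.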

Rat primary hepatocytes [5] = assay: qRT-PCR of SREBP-1c target genes in insulin-stimulated rat primary hepatocytes; assay type: cell-based
Outline: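 Rat primary hepatocytes were isolated, plated, and pre-treated 16 h with DMSO or test compound, then stimulated with insulin or vehicle over a 12 h time course. FASN, GCK and SREBP-1c mRNAs were measured by qRT-PCR, normalised to r36B4, with the vehicle-treated unstimulated group set as 1; n=3, mean ± SEM.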

Rat primary hepatocytes [6] = assay: 14C-acetate incorporation into lipids in rat primary hepatocytes; assay type: cell-based
Outline: as §1

Q: Which results are given for `CC(C)N(C)c1nc2cc(C(=O)O)ccc2nc1-c1ccc(F)cc1` [BioE-1115]?
A: fold more potent as an inhibitor of PASK than of casein kinase 2α2 (casein kinase 2α): roughly 2500 fold; concentrations giving a significant reduction in SREBP activity (SREBP): above 10 μM; effects on cell morphology or growth rate (SREBP): without any observable effects; phosphorylation of Akt or S6K in response to insulin [1]: neither compound impaired; SREBP-1c maturation (mature:precursor SREBP-1c ratio) (SREBP-1c maturation; 30 and 50μM): suppressed; hepatic expression of SREBP-1c target genes ([2]; 1 or 3 mg/kg oral once/day, one week): no difference from vehicle-treated rats; hepatic expression of Gpat1, Fasn and all other SREBP-1c target genes analyzed ([2]; 10, 30 and 100 mg/kg oral once/day, one week): dose-dependent suppression; HOMA-IR ([2]; calculated measure of insulin resistance): decreased in a dose-dependent manner; hepatic SREBP-1c and SREBP-1a mRNA ([2]; highest doses): modestly decreased; body weight ([2]; oral once/day, one week): Neither dose of BioE-1115 caused a significant change; hepatic TAG ([2]; oral once/day, one week): decrease; hepatic expression of HMG-CoA synthase 1 and SREBP-2 ([2]; oral once/day, one week): induced in a dose-dependent manner; liver weight ([2]; oral once/day, one week): Neither dose of BioE-1115 caused a significant change; serum TAG ([2]; oral once/day, one week): decreased in a dose-dependent manner; serum cholesterol ([2]; oral once/day, one week): basically unaffected; serum glucose ([2]; oral once/day, one week): significant decrease; serum insulin levels ([2]; oral once/day, one week): slightly lower; SREBP-1 maturation in liver [3]: suppressed; hepatic Fasn and Acc1 expression (HFrD-fed rats; 3 mg/kg, 90 days): significantly suppressed; hepatic Fasn and Acc1 expression (HFrD-fed rats; 10, 30 and 100 mg/kg, 90 days): restored to that in normal chow fed animals; serum glucose levels as measured by glycated hemoglobin (HbA1c) (HFrD-fed rats; 90-day study): decreased; expression of SREBP-1c or its target genes in abdominal fat (HFrD-fed rats; 90 days): no significant differences; expression of SREBP-1c or its target genes in gastrocnemius muscle (HFrD-fed rats; 90 days): no significant differences; body weight (HFrD-fed rats; after 51 days of dosing): no drug-dependent difference; body weight (HFrD-fed rats; after 90 days of dosing): no drug-dependent difference; serum triglycerides (HFrD-fed rats; after 90 days of treatment): significant dose-responsive decrease; overt toxicity upon extended treatment (HFrD-fed rats; doses 10–30 fold higher than those required for significant effects on lipogenic gene expression and serum triglycerides): no overt toxicity; serum triglycerides (HFrD-fed rats; interim timepoint of 45 days): significant dose-responsive decrease; in vivo pharmacologic and pharmacokinetic properties relative to BioE-1197 [4]: more favorable

Q: Which “lipogenesis in adipose tissue” value (adipose tissue) does the source give for `CO[C@H]1C[C@@H]2CC[C@@H](C)[C@@](O)(O2)C(=O)C(=O)N2CCCC[C@H]2C(=O)O[C@H]([C@H](C)C[C@@H]2CC[C@@H](O)[C@H](OC)C2)CC(=O)[C@H](C)/C=C(\C)[C@@H](O)[C@@H](OC)C(=O)[C@H](C)C[C@H](C)/C=C/C=C/C=C/1C` [rapamycin] here?
A: decreased lipogenesis

Q: Which “PASK activity at extremely high concentration” value (PASK) does the source give for `C[C@H]1CCCN1c1nc2cc(C(=O)O)ccc2nc1-c1ccc(F)cc1` [BioE-1197] here?
A: essentially completely inactivated

Q: And the “activity of the majority of the 50 kinases” value (50 other protein kinases)?
A: either unaffected or only modestly inhibited

Q: What about the “number of other kinases substantially inhibited” value (50 other protein kinases; of 50 kinases other than PASK) of the same compound?
A: 8

Q: And the “concentrations giving a significant reduction in SREBP activity” value (SREBP)?
A: > 3 µM

Q: What about the “effects on cell morphology or growth rate” value (SREBP) of the same compound?
A: without any observable effects

Q: And the “phosphorylation of Akt or S6K in response to insulin” value [1]?
A: neither compound impaired

Q: What about the “suppression of SREBP-1c maturation compared with BioE-1428” value (SREBP-1c maturation; quantified over five independent experiments) of the same compound?
A: significantly more efficacious

Q: And the “decrease in 14C incorporation into lipids” value (HepG2 cells)?
A: ~ 60%

Q: And the “mRNA encoding SREBP-1c” value (Rat primary hepatocytes [5]; basal and insulin-stimulated conditions)?
A: significant decrease

Q: And the “insulin-induced increase in FASN and GCK mRNAs” value (Rat primary hepatocytes [5]; pre-treated 16 h, insulin over 12 h timecourse)?
A: either blunted or abolished

Q: What about the “insulin-induced increase in lipogenesis (14C-acetate incorporation into lipids)” value (Rat primary hepatocytes [6]) of the same compound?
A: completely abolished

Q: And the “hepatic expression of the gene encoding HMG-CoA reductase” value ([2]; oral once/day, one week)?
A: significantly decreased
